Where a chain is given by its changes, count along the chain named. Values after ≈ are worked out from the molar mass of the structure shown. Active and inactive are the calls of the source. The calls are words filed in the database; no cut-off is given here.

Series [1] deals with T1, High mobility group protein B1 (Mus musculus) (UniProt P63158).
T1 sequence (whole entry): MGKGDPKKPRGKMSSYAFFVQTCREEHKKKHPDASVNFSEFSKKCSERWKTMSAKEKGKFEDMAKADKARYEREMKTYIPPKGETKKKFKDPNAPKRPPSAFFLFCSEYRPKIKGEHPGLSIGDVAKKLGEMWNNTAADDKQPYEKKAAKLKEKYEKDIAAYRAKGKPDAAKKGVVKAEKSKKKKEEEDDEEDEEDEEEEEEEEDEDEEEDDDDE
The series is described as follows: Inhibition of HMGB1 translocation from nucleus to cytosol in LPS-stimulated mouse RAW264.7 cells assessed as inhibition of NO release at 10 uM measured after 24 hrs by Griess assay relative to control. An outline of the steps: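 Raw264.7 cells, seeded 1 day earlier, were moved to serum-free DMEM and exposed to 100 ng/mL LPS with 10 μM compound for 24 h. Supernatant NO was measured with Griess reagent (sulfanilamide/N-(1-naphthyl)ethylenediamine/phosphoric acid) at room temperature, absorbance 548 nm. Inhibition was set against LPS+DMSO wells, blank-corrected, with four control wells. At least three independent experiments.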
On the technique in general: Griess reagent forms a coloured azo dye with nitrite.

Series [2] can be described thus: Cytotoxicity against mouse RAW264.7 cells assessed as cell viability at 10 uM in presence of LPS measured after 24 hrs by WST assay relative to control. The conditions noted are these: read-out: Activity. In kind it is cell-based. An outline of the steps: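 Raw264.7 cells, seeded 1 day earlier, were washed into serum-free DMEM and given 100 ng/mL LPS plus compound (10 μM) for 24 h. After the supernatant was removed, wells were refilled with 10% FBS DMEM and WST reagent was added for 20 min at 37 °C. Absorbance was read at 450 nm, and viability is relative to vehicle. At least three independent experiments.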

Series [3] concerns the target T1, High mobility group protein B1 (Mus musculus). Nature of the series: Inhibition of HMGB1 translocation from nucleus to cytosol in LPS-stimulated mouse RAW264.7 cells assessed as inhibition of TNF-alpha production at 10 uM measured after 4 hrs by ELISA relative to control. The gist of the method:
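Raw264.7 cells in serum-free DMEM were treated with 100 ng/mL LPS and 10 μM compound (final). After 4 h, medium was diluted in 1% BSA/PBS and secreted TNF-α was quantified by ELISA against a standard curve of TNF-α protein. Inhibition is relative to control. At least three independent experiments.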
In general terms: An ELISA detects its analyte on a solid surface through an enzyme-linked reagent.

Series [4] shares this target. Nature of the series: Inhibition of HMGB1 nuclear translocation in LPS-stimulated mouse RAW264.7 cells at 20 uM pretreated for 1 hr followed by LPS-induction measured after 2 hrs by Hoechst 33342/TRITC staining based immunofluorescence microscopic method. The gist of the method:
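Raw264.7 cells on chambered coverglass were pretreated with 20 μM compound for 1 h, then given 500 ng/mL LPS for 2 h. Cells were fixed in 4% paraformaldehyde, permeabilized with methanol at −20 °C, blocked with 2% BSA, and stained with anti-HMGB1 plus TRITC secondary and Hoechst 33342. Imaged by deconvolution fluorescence microscopy. At least three independent experiments.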

Series [5] shares this target. The series is described as follows: Inhibition of HMGB1 nuclear translocation in LPS-stimulated mouse RAW264.7 cells assessed as inhibition of IL-6 production at 10 uM pretreated for 1 hr followed by LPS-induction by Western blot analysis. The gist of the method:
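Raw264.7 cells were pretreated with 10 μM compound for 1 h, then given 100 ng/mL LPS. IL-6 released into the culture medium was detected by Western blot with ECL chemiluminescence, DMSO as control. At least three independent experiments.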
On the technique in general: A western blot detects proteins with antibodies after separation by electrophoresis.

Series [6] concerns the target T2, High mobility group protein B1 (Homo sapiens) (UniProt P09429).
T2 sequence (whole entry): T1 sequence (whole entry) with D189E, E202D
Nature of the series: Inhibition of ICM-BP binding to recombinant human HMGB1 assessed as reduction in Cy5-azide incorporation pretreated for 60 mins followed by ICM-BP addition for 20 mins and subsequent UV light irradiation for 5 mins by fluorescence assay. The gist of the method: (§1)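 Purified HMGB1 (1 μg in water) was pretreated with competitor for 60 min, with DMSO held at 0.8% final. ICM-BP (5 μM) was then added for 20 min, followed by 365 nm UV for 5 min on ice. Cy5-azide was attached by click reaction, then samples were run on 12.5% SDS-PAGE and in-gel fluorescence scanned. Competitor was dosed in a graded series.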

The target of series [7] is MAP kinase p38 (Mus musculus) (UniProt P47811+O08911+Q9WUI1+Q9Z1B7). Nature of the series: Inhibition of MAPK p38 phosphorylation at Thr180/Tyr182 resdiues in LPS-stimulated mouse RAW264.7 cells at 20 uM pretreated followed by LPS-induction by Western blot analysis. The gist of the method: (§2)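 Raw264.7 cells were pretreated with 20 μM compound, then stimulated with 100 ng/mL LPS, with DMSO as control. Lysates in RIPA buffer with protease and phosphatase inhibitors were normalized by BCA and run on SDS-PAGE/Western blot for phospho-p38, JNK and ERK, with GAPDH as loading control. Detection by ECL, and band intensities were quantified. At least three independent experiments.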

For series [8], the species on record is Mus musculus. The series is described as follows: Inhibition of JNK phosphorylation at Thr183/Tyr185 resdiues in LPS-stimulated mouse RAW264.7 cells at 20 uM pretreated followed by LPS-induction by Western blot analysis. An outline of the steps:
as §2

For series [9], the species on record is Mus musculus. The series is described as follows: Inhibition of ERK phosphorylation in LPS-stimulated mouse RAW264.7 cells at 20 uM pretreated followed by LPS-induction by Western blot analysis. The gist of the method: as §2
Series [10] is filed under the species Mus musculus. Nature of the series: Inhibition of NF-kappaB p65 nuclear translocation in LPS-stimulated mouse RAW264.7 cells at 20 uM pretreated followed by LPS-induction by Hoechst 33342/TRITC staining based immunofluorescence microscopic method. An outline of the steps:
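NF-κB p65 immunofluorescence in Raw264.7 cells pretreated with 20 μM compound, then stimulated with 500 ng/mL LPS. Fixation was 4% paraformaldehyde, methanol permeabilization at −20 °C, and BSA blocking. Cells were stained with anti-p65 plus TRITC secondary and Hoechst 33342 nuclear stain, then imaged by deconvolution microscopy. At least three independent experiments.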

Series [11] is described as follows: Equilibrium aqueous solubility of the compound by microsol method. In kind it is physicochemical. The gist of the method: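 Equilibrium aqueous solubility by the μsol method. Mean ± SD, n = 3.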
The nature of series [12]: Stability in mouse liver microsomes assessed as compound remaining preincubated for 5 mins followed by NADPH addition measured after 30 mins LC/MS/MS method. The format is ADME, microsome. The conditions noted are these: read-out: Stability. An outline of the steps:
(§3)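 Compounds were incubated with human or mouse liver microsomes in 100 mM potassium phosphate, pH 7.4, at 37 °C for 5 min. NADPH regenerating solution was added, and the reaction was stopped at 30 min with ice-cold acetonitrile containing imipramine internal standard. Percent remaining was measured by LC/MS/MS. Mean ± SD, n = 3.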

A short description of series [13]: Stability in human liver microsomes assessed as compound remaining preincubated for 5 mins followed by NADPH addition measured after 30 mins LC/MS/MS method. The format is ADME, microsome. The conditions noted are these: read-out: Stability. The gist of the method: as §3
Series [14] can be described thus: Half life in ICR mouse at 10 mg/kg, ip by LC/MS/MS method. The format is ADME, organism-based. The conditions noted are these: in vivo.
Series [15] has as its system Mus musculus. The series is described as follows: Anti-inflammatory activity in C57BL/6(B6) mouse model of CLP-induced sepsis assessed as survival rate at 10 mg/kg, ip administered daily for 21 days starting from 1 hr prior to CLP-induction (reference value: 10 %). In kind it is functional.
Series [16] concerns Mus musculus. Nature of the series: Anti-inflammatory activity in C57BL/6(B6) mouse model of CLP-induced sepsis assessed as decrease in serum IL-6 level at 10 mg/kg, ip administered daily for 21 days starting from 1 hr prior to CLP-induction by ELISA. In kind it is functional, organism-based. An outline of the steps: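 Serum IL-6 measured by sandwich ELISA. Blood was taken from CLP-induced C57BL/6 mice 24 h after surgery. Plates coated with anti-IL-6 mAb overnight at 4 °C and blocked with 1% BSA/PBS; serum incubated overnight at 4 °C. Detection used biotinylated anti-IL-6 and streptavidin-HRP, TMB development and absorbance at 450 nm. Run in triplicate, three independent repeats.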

Series [17] concerns the target T2, High mobility group protein B1 (Homo sapiens). Nature of the series: Inhibition of ICM-BP binding to recombinant human HMGB1 assessed as reduction in Cy5-azide incorporation at 1 to 20 uM pretreated for 60 mins followed by ICM-BP addition for 20 mins and subsequent UV light irradiation for 5 mins by fluorescence assay. The gist of the method:
as §1

In series [18] the test system is Mus musculus. Nature of the series: Anti-inflammatory activity in C57BL/6(B6) mouse model of CLP-induced sepsis assessed as increase in survival rate at 10 mg/kg, ip administered daily for 9 days starting from 1 hr prior to CLP-induction. In kind it is functional, organism-based. The gist of the method:
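C57BL/6 mice from a specific pathogen-free facility underwent CLP. The cecum was ligated below the ileocecal valve 5.0 mm from the tip, punctured once with a 20-gauge needle and a little stool extruded, then the abdomen was closed. Mice received 10 mg/kg ip daily for 9 days and survival was followed against vehicle-treated mice.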

The subject of series [19] is Mus musculus. The series is described as follows: Anti-inflammatory activity in C57BL/6(B6) mouse model of CLP-induced sepsis assessed as decrease in serum IL-6 level at 10 mg/kg, ip administered daily for 9 days starting from 1 hr prior to CLP-induction by ELISA. The format is functional, organism-based.

By inhibition is commonly meant the change of the read-out against control, counted positive when it falls. As usually defined, the solubility (thermodynamic) is the concentration in solution at equilibrium with solid. Broadly, the half-life is the time in which the quantity being followed falls by half. Turning to `COc1cc(OC)cc(-n2c(=O)n3n(c2=O)C2C(=CC3)C(C)(C)Oc3cc(O)ccc32)c1` (stereo unspecified), the inhibition was 94% in series [1], 60% in series [3] and “Dose-dependent effect” in series [6]. Further, the viability at 24 h, 10 µM in [2] came out at 121%. The inhibition entry in series [4], in series [5], in series [7], in [8], in [9] and in series [10] was “Active” each time. In [11], this compound returned a thermodynamic solubility of 65.1 µg/mL (≈ 149 µM). In addition, the remaining at 0.5 h in series [12] came out at 20.2%; in series [13], 41.2%. In [14], the half-life is 5 h. Also, the survival at 10 mg/kg in series [15] stood at 56%. The outcome in series [16] was Active.

For the compound `CC(=O)c1ccc(-n2c(=O)n3n(c2=O)C2C(=CC3)C(C)(C)Oc3cc(O)ccc32)cc1` (stereo unspecified), the inhibition in [1] was 93%; in series [3], 68%; in series [6], “Dose-dependent effect”. Moreover, the viability at 24 h, 10 µM in series [2] stood at 111%. The inhibition result in series [4], in series [5], in series [7], in [8], in [9] and in series [10] was “Active” in each case. This compound also registered a thermodynamic solubility in series [11] of 162 µg/mL (≈ 387 µM). The remaining at 0.5 h in series [12] came to 2.46%; in series [13] it was 30.2%. For the same compound, the survival at 10 mg/kg in series [15] turned out to be 74%. For the same compound, the outcome in series [16] was Active.

As for `Cn1c(=O)n2n(c1=O)C1C(=CC2)C(C)(C)Oc2cc(O)ccc21` (stereo unspecified), the inhibition in series [1] was found to be 45%. In addition, the viability at 24 h, 10 µM in [2] turned out to be 114%. The inhibition result in series [17] was “inactive”.

For the compound `CC1(C)Oc2cc(O)ccc2C2C1=CCn1c(=O)n(-c3ccccc3)c(=O)n12` (stereo unspecified), the result in [18], in series [19] and in series [16] was Active. The figures for the inhibition in series [1], in [3] and in series [6] were 87%, 43% and “Dose-dependent effect”, respectively. The viability at 24 h, 10 µM in series [2] turned out to be 105%. Also, the inhibition result in series [4], in series [5], in series [7], in series [8], in [9] and in [10] was “Active” each time. In series [11], this compound came in with a solubility (thermodynamic) of 23.5 µg/mL (≈ 62.3 µM). Also, the remaining at 0.5 h in series [12] is 0.41%; in series [13], 0.82%. Besides, the survival at 10 mg/kg in series [15] was determined as 45%.

These data come from ChEMBL document CHEMBL4041534, “Treatment of Sepsis Pathogenesis with High Mobility Group Box Protein 1-Regulating Anti-inflammatory Agents” (J Med Chem, 2017).
